The record followed here is ChEMBL document CHEMBL1121824, “1-Aryl-3-azabicyclo[3.1.0]hexanes, a new series of nonnarcotic analgesic agents” (1981).

Holding throughout (assay type): functional
The test system of experiment [1] is Rattus norvegicus. The experiment is described as follows: Analgesic activity was measured using inflamed rat paw pressure threshold method expressed as ED50 (sc). A digest of the protocol: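 Paw-pressure threshold in rats, left hind paw injected with 0.1 mL 20% brewers' yeast; threshold recorded 2 h post-yeast. Compound given subcutaneously in normal saline at times set by duration of action. Positive = ≥100% threshold rise; ED50 with 95% confidence limits via Finney linear arc sine transformation.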

The subject of the next experiment is Mus musculus. Kind of experiment: Analgesic activity was measured using mouse anti-writhing method expressed as ED50 (po). A digest of the protocol:
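Mice in pairs; writhing induced by intraperitoneal phenyl-p-quinone 1 mg/kg. Compound given orally in 2% starch suspension with 5% PEG 400 and a drop of Tween 80.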

Experiment [2] deals with Rattus norvegicus. Kind of experiment: Analgesic activity for inflamed rat-paw reversal of abnormal (three legged) gait expressed as ED50 (po). A digest of the protocol: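 Rats given brewers' yeast in plantar surface of left hind paw; 3 h later gait scored 0 (normal) to 2 (maximal abnormal). Rats scoring 2 dosed orally in 2% starch suspension with 5% PEG 400 and Tween 80; gait rescored at set intervals. ED50 = dose reducing score from 2 to 1 in 50% of rats.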

For experiment [3], the system named is Rattus norvegicus. The experiment is described as follows: Analgesic activity was measured using inflamed rat paw pressure threshold method expressed as ED50 (po). A digest of the protocol:
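Modified Randall–Selitto: left hind paw sensitised with 0.1 mL 20% aqueous brewers' yeast, pressure-pain threshold read 2 h after yeast. Oral dosing in 2% starch/5% PEG 400/Tween 80, timed to peak effect. ≥100% threshold elevation positive; ED50 (dose giving this in 50% of rats) with 95% limits by Finney arc sine method.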

Experiment [4] has as its system Rattus norvegicus. The experiment is described as follows: Analgesic activity was assessed for inflamed rat-paw reversal of abnormal (three legged) gait expressed as ED50 (sc). A digest of the protocol: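 Yeast (brewers') injected into plantar surface of left hind paw; gait scored 0–2 at 3 h. Rats scoring 2 received compound subcutaneously in normal saline; postdrug scores taken at set intervals. ≥50% gait reduction counted positive; ED50 = dose lowering score 2 to 1 in 50% of rats.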

Setting [5] is: Mus musculus, po, read-out: ED50.
[6] abbreviates: Rattus norvegicus, po, read-out: ED50.

As to `CN1CC2CC2(c2cccc(O)c2)C1.Cl` (stereo not given), the median effective dose (ED50) in the experiment on Rattus norvegicus [1] is 25 mg/kg; with Mus musculus (setting [5]), more than 50 mg/kg; in the experiment on Rattus norvegicus [2] (setting [6]) it was more than 50 mg/kg.

With `Cl.Clc1ccccc1C12CNCC1C2` (stereo not given), the ED50 in the experiment with Rattus norvegicus [2] (setting [6]) is more than 100 mg/kg.

Regarding `Cl.Clc1cccc(C23CNCC2C3)c1` (stereo not given), the ED50 was 34 mg/kg with Mus musculus (setting [5]), 50 mg/kg with Rattus norvegicus [3] (setting [6]) and more than 50 mg/kg in the experiment on Rattus norvegicus [2] (setting [6]).

In the case of `Cl.Clc1ccc(C23CNCC2C3)cc1` (stereo in doubt; 2a), the ED50 in the experiment on Mus musculus worked out at 21 mg/kg; in the experiment on Rattus norvegicus [3], 21 mg/kg; in the experiment on Rattus norvegicus [2], 31 mg/kg.

Take `CCCCCCc1ccc(C23CNCC2C3)cc1.Cl` (stereo not given): in the experiment with Rattus norvegicus [2] (setting [6]), the ED50 was more than 50 mg/kg.

Turning to `Cl.Fc1ccc(C23CNCC2C3)cc1` (stereo not given), the ED50 was 34 mg/kg with Mus musculus (setting [5]), 14 mg/kg with Rattus norvegicus [3] (setting [6]) and more than 50 mg/kg with Rattus norvegicus [2] (setting [6]).

For `Cc1ccc(C23CC2CN(CC2CC2)C3)cc1.Cl` (stereo not given), in the experiment on Rattus norvegicus [2] (setting [6]), the ED50 is more than 50 mg/kg.

On to `Cl.Clc1ccc(C23CNCC2C3)cc1` (stereo in doubt; 2x), for which the ED50 in the experiment on Mus musculus was determined as 19 mg/kg; in the experiment on Rattus norvegicus [3], 13 mg/kg; in the experiment with Rattus norvegicus [2], 25 mg/kg.

Take `COc1ccc(C23CNCC2C3)cc1.Cl` (stereo not given): the ED50 in the experiment with Mus musculus (setting [5]) was found to be 4 mg/kg; in the experiment with Rattus norvegicus [3] (setting [6]), 49 mg/kg; in the experiment on Rattus norvegicus [2] (setting [6]), 24 mg/kg.

On to `Cc1ccc(C23CC2CN(C)C3)cc1.Cl` (stereo not given), for which the ED50 is 16 mg/kg in the experiment with Mus musculus (setting [5]), 24 mg/kg with Rattus norvegicus [3] (setting [6]) and 20 mg/kg in the experiment with Rattus norvegicus [2] (setting [6]).

With `CCc1ccc(C23CNCC2C3)cc1.Cl` (stereo not given), the results for the ED50 with Mus musculus (setting [5]), in the experiment with Rattus norvegicus [3] (setting [6]) and with Rattus norvegicus [2] (setting [6]) were 24 mg/kg, 25 mg/kg and 13 mg/kg, respectively.

Take `Cl.Clc1ccc(C23CNCC2C3)cc1Cl` (stereo not given): the ED50 with Rattus norvegicus [2] (setting [6]) worked out at 141 mg/kg.

In the case of `Cc1ccccc1C12CNCC1C2.Cl` (stereo not given), the ED50 in the experiment with Mus musculus (setting [5]) and with Rattus norvegicus [2] (setting [6]) was more than 50 mg/kg each time.

For `Brc1ccc(C23CNCC2C3)cc1.Cl` (stereo not given), the ED50 in the experiment on Rattus norvegicus [2] (setting [6]) was found to be 141 mg/kg.

Turning to `COc1ccc(C23CNCC2C3)cc1Br.Cl` (stereo not given), the ED50 in the experiment on Rattus norvegicus [2] (setting [6]) is more than 25 mg/kg.

As to `Cl.FC(F)(F)c1cc(C23CNCC2C3)ccc1Cl` (stereo not given), the ED50 in the experiment on Rattus norvegicus [2] (setting [6]) stood at 177 mg/kg.

As for `Cl.Clc1ccc(C23CNCC2C3)cc1` (stereo in doubt; 2y (-)), the ED50 was less than 100 mg/kg with Mus musculus, more than 50 mg/kg in the experiment on Rattus norvegicus [3] and 150 mg/kg in the experiment with Rattus norvegicus [2].

`COc1cccc(C23CC2CN(C)C3)c1.Cl` (stereo not given): the ED50 in the experiment on Rattus norvegicus [2] (setting [6]) was more than 100 mg/kg.

With `COc1ccc2c3c1O[C@H]1[C@@H](O)C=C[C@H]4[C@@H](C2)N(C)CC[C@@]341.COc1ccc2c3c1O[C@H]1[C@@H](O)C=C[C@H]4[C@@H](C2)N(C)CC[C@@]341.O.O=P(O)(O)O.O=P(O)(O)O` [CODEINE PHOSPHATE], the ED50 with Mus musculus (setting [5]) turned out to be 9 mg/kg; in the experiment on Rattus norvegicus [3] (setting [6]), 43 mg/kg; with Rattus norvegicus [2] (setting [6]) it was 51 mg/kg.

`Cc1ccc(C23CNCC2C3)cc1.Cl` (single isomer, unassigned; (-)) [BICIFADINE HYDROCHLORIDE]: the ED50 is more than 25 mg/kg with Rattus norvegicus [3] and more than 200 mg/kg with Rattus norvegicus [2].

Regarding `CCCCCCN1CC2CC2(c2ccc(C)cc2)C1.Cl` (stereo not given), the ED50 in the experiment on Rattus norvegicus [2] (setting [6]) was more than 50 mg/kg.

In the case of `CC(=O)Oc1ccccc1C(=O)O` [ASPIRIN], the values for the ED50 with Mus musculus (setting [5]), with Rattus norvegicus [3] (setting [6]) and with Rattus norvegicus [2] (setting [6]) were 29 mg/kg, 150 mg/kg and 74 mg/kg, respectively.

Regarding `Cc1ccc(C23CNCC2C3)cc1.Cl` (stereo in doubt; 2v) [BICIFADINE HYDROCHLORIDE], the ED50 is less than 25 mg/kg in the experiment with Rattus norvegicus [3] and 17 mg/kg with Rattus norvegicus [2].

For `COc1cccc(C23CNCC2C3)c1.Cl` (stereo not given), the ED50 in the experiment on Rattus norvegicus [2] (setting [6]) worked out at 177 mg/kg.

As for `Cl.FC(F)(F)c1cccc(C23CNCC2C3)c1` (stereo not given), the results for the ED50 in the experiment with Mus musculus (setting [5]), with Rattus norvegicus [3] (setting [6]) and with Rattus norvegicus [2] (setting [6]) were 29 mg/kg, 50 mg/kg and 28 mg/kg, respectively.

For `Cl.Fc1cccc(C23CNCC2C3)c1` (stereo not given), the ED50 was 21 mg/kg in the experiment on Mus musculus (setting [5]), 67 mg/kg in the experiment on Rattus norvegicus [3] (setting [6]) and more than 50 mg/kg with Rattus norvegicus [2] (setting [6]).

On to `Cl.Oc1ccc(C23CNCC2C3)cc1` (stereo not given), for which the ED50 with Rattus norvegicus [2] (setting [6]) is more than 200 mg/kg.

As to `CN1CC2CC2(c2ccc(Cl)cc2)C1.Cl` (stereo not given), the ED50 with Mus musculus (setting [5]) is less than 100 mg/kg; in the experiment on Rattus norvegicus [3] (setting [6]), 60 mg/kg; in the experiment on Rattus norvegicus [2] (setting [6]), more than 50 mg/kg.

Consider `Cl.c1ccc(C23CNCC2C3)cc1` (stereo in doubt; 2c), for which the ED50 is less than 100 mg/kg in the experiment with Mus musculus (setting [5]), 71 mg/kg in the experiment with Rattus norvegicus [3] (setting [6]) and 70 mg/kg in the experiment with Rattus norvegicus [2].

Consider `CC(C)c1ccc(C23CNCC2C3)cc1.Cl` (stereo not given), for which the ED50 with Rattus norvegicus [1] was more than 25 mg/kg; in the experiment with Rattus norvegicus [4], 9 mg/kg; with Mus musculus (setting [5]), 30 mg/kg.

`Cl.c1ccc(C23CNCC2C3)cc1` (single isomer, unassigned; (+)): the ED50 in the experiment with Rattus norvegicus [3] stood at 79 mg/kg; in the experiment with Rattus norvegicus [2], 125 mg/kg.

With `Cc1cccc(C23CNCC2C3)c1.Cl` (stereo not given), the ED50 is 18 mg/kg with Mus musculus (setting [5]), 25 mg/kg with Rattus norvegicus [3] (setting [6]) and more than 50 mg/kg in the experiment with Rattus norvegicus [2] (setting [6]).

On to `CC(C)(C)c1ccc(C23CNCC2C3)cc1.Cl` (stereo not given), for which the ED50 in the experiment with Rattus norvegicus [2] (setting [6]) was more than 200 mg/kg.

Turning to `Cl.FC(F)(F)c1ccc(C23CNCC2C3)cc1` (stereo not given), the ED50 with Mus musculus (setting [5]) is more than 100 mg/kg; with Rattus norvegicus [3] (setting [6]) it was 40 mg/kg; in the experiment on Rattus norvegicus [2] (setting [6]), 38 mg/kg.

For `CCOc1ccc(C23CNCC2C3)cc1.Cl` (stereo not given), the ED50 in the experiment on Rattus norvegicus [2] (setting [6]) was 29 mg/kg.

As to `C=CCN1CC2CC2(c2ccc(C)cc2)C1.Cl` (stereo not given), the ED50 with Rattus norvegicus [2] (setting [6]) was more than 50 mg/kg.

For the compound `Cl.c1ccc(C23CNCC2C3)cc1` (single isomer, unassigned; (-)), the ED50 is less than 50 mg/kg in the experiment with Mus musculus, 43 mg/kg with Rattus norvegicus [3] and more than 200 mg/kg with Rattus norvegicus [2].

For `Cl.Oc1cccc(C23CNCC2C3)c1` (stereo not given), the ED50 in the experiment with Rattus norvegicus [1] was more than 25 mg/kg; with Rattus norvegicus [4] it was 16 mg/kg.

For `Cc1ccc(C23CNCC2C3)cc1.Cl` (stereo in doubt; 2b) [BICIFADINE HYDROCHLORIDE], the ED50 was determined as 4 mg/kg in the experiment with Rattus norvegicus [4], 13 mg/kg with Mus musculus (setting [5]), 11 mg/kg with Rattus norvegicus [3] and 18 mg/kg in the experiment with Rattus norvegicus [2].

One may read the ED50 as the dose at which the effect has come halfway, by size or by number of responders.
